Measurements: ChEMBL document CHEMBL4130545, “Lupane-Type Triterpenes of Phoradendron vernicosum” (J Nat Prod, 2017)

Key:
HEp-2 [1] = test: Antiproliferative activity in human Hep2 cells by sulforhodamine B assay; assay type: functional, cell-based
In short: (§1)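 Cells grown in D-MEM with 10% (v/v) FBS, 100 U/mL penicillin G and 100 μg/mL streptomycin, at 37 °C under 5% CO2 and 95% humidity. Cytotoxic and antiproliferative effects were measured by the sulforhodamine B method of Skehan et al. CC50 (cytotoxic) or IC50 (antiproliferative) is the concentration giving 50% growth reduction. Docetaxel was the positive control. Triplicate tests.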

[2] = Selectivity index, ratio of cytotoxic CC50 for African green monkey Vero cells to cytotoxic CC50 for human SiHa cells; assay type: toxicity; conditions: Vero cells versus SiHa cells, read-out: Selectivity Index
In short: (§2)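 Selectivity index for harmfulness to normal cells: the normal-cell (Vero or HEK293) CC50 or IC50 over the cancer-cell value from the same assay type. Each value is from sulforhodamine B growth-reduction tests done in triplicate in D-MEM/10% FBS at 37 °C, 5% CO2.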

SiHa [3] = test: Antiproliferative activity in human SiHa cells by sulforhodamine B assay; assay type: functional, cell-based; in short: as §1
SiHa [4] = test: Cytotoxic activity in human SiHa cells by sulforhodamine B assay; assay type: functional
In short: (§3)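 Cell lines grown in D-MEM with 10% (v/v) FBS, 100 U/mL penicillin G and 100 μg/mL streptomycin at 37 °C, 5% CO2, 95% humidity. Cytotoxicity was measured by the Skehan method. CC50 was taken as the concentration that reduces cell growth by 50%. Docetaxel served as positive control, and each test was run in triplicate.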

Vero = test: Antiproliferative activity in African green monkey Vero cells by sulforhodamine B assay; assay type: cell-based; conditions: Chlorocebus sabaeus; in short: as §1
[5] = Selectivity index, ratio of cytotoxic CC50 for African green monkey Vero cells to cytotoxic CC50 for human MDA-MB-231 cells; assay type: toxicity; conditions: Vero cells versus MDA-MB-231 cells, read-out: Selectivity Index; in short: as §2
HEK293 = test: Antiproliferative activity in HEK293 cells by sulforhodamine B assay; assay type: cell-based; conditions: Homo sapiens; in short: as §1
[6] = Selectivity index, ratio of cytotoxic CC50 for African green monkey Vero cells to cytotoxic CC50 for human KB cells; assay type: toxicity; conditions: Vero cells versus KB cells, read-out: Selectivity Index; in short: as §2
HeLa [7] = test: Cytotoxic activity in human HeLa cells by sulforhodamine B assay; assay type: functional; in short: as §3
[8] = Selectivity index, ratio of cytotoxic CC50 for African green monkey Vero cells to cytotoxic CC50 for human DU145 cells; assay type: toxicity; conditions: Vero cells versus DU145 cells, read-out: Selectivity Index; in short: as §2
DU-145 [9] = test: Antiproliferative activity in human DU145 cells by sulforhodamine B assay; assay type: functional, cell-based; in short: as §1
HeLa [10] = test: Antiproliferative activity in human HeLa cells by sulforhodamine B assay; assay type: functional, cell-based; in short: as §1
MCF7 [11] = test: Antiproliferative activity in human MCF7 cells by sulforhodamine B assay; assay type: functional, cell-based; in short: as §1
DU-145 [12] = test: Cytotoxic activity in human DU145 cells by sulforhodamine B assay; assay type: functional; in short: as §3
HEp-2 [13] = test: Cytotoxic activity in human Hep2 cells by sulforhodamine B assay; assay type: functional; in short: as §3
[14] = Selectivity index, ratio of antiproliferative IC50 for African green monkey Vero cells to antiproliferative IC50 for human KB cells; assay type: toxicity; conditions: Vero cells versus KB cells, read-out: Ratio IC50; in short: as §2
MCF7 [15] = test: Cytotoxic activity in human MCF7 cells by sulforhodamine B assay; assay type: functional; in short: as §3
KB [16] = test: Cytotoxic activity in human KB cells by sulforhodamine B assay; assay type: functional; in short: as §3
MDA-MB-231 [17] = test: Antiproliferative activity in human MDA-MB-231 cells by sulforhodamine B assay; assay type: functional, cell-based; in short: as §1
[18] = Selectivity index, ratio of cytotoxic CC50 for African green monkey Vero cells to cytotoxic CC50 for human MCF7 cells; assay type: toxicity; conditions: Vero cells versus MCF7 cells, read-out: Selectivity Index; in short: as §2
[19] = Cytotoxic activity in HEK293 cells by sulforhodamine B assay; assay type: cell-based; conditions: human; in short: as §1
MDA-MB-231 [20] = test: Cytotoxic activity in human MDA-MB-231 cells by sulforhodamine B assay; assay type: functional; in short: as §3
[21] = Cytotoxic activity in African green monkey Vero cells by sulforhodamine B assay; assay type: cell-based; conditions: chlorocebus sabaeus; in short: as §1
[22] = Selectivity index, ratio of antiproliferative IC50 for African green monkey Vero cells to antiproliferative IC50 for human SiHa cells; assay type: toxicity; conditions: Vero cells versus SiHa cells, read-out: Ratio IC50; in short: as §2
[23] = Selectivity index, ratio of antiproliferative IC50 for African green monkey Vero cells to antiproliferative IC50 for human MCF7 cells; assay type: toxicity; conditions: Vero cells versus MCF7 cells, read-out: Ratio IC50; in short: as §2
[24] = Selectivity index, ratio of antiproliferative IC50 for African green monkey Vero cells to antiproliferative IC50 for human Hep2 cells; assay type: toxicity; conditions: Vero cells versus Hep2 cells, read-out: Ratio IC50; in short: as §2
KB [25] = test: Antiproliferative activity in human KB cells by sulforhodamine B assay; assay type: functional, cell-based; in short: as §1

Work on `C=C(C)[C@@H]1CC[C@]2(C(=O)O)CC[C@]3(C)[C@H](CC[C@@H]4[C@@]5(C)CC[C@@H](O)[C@](C)(CO)[C@@H]5CC[C@]43C)[C@@H]12` yielded an IC50 (HEp-2 [1]) of 75.2 to 500 µM, a selectivity ratio [2] of 4.7 and an IC50 (SiHa [3]) of 57.8 to 500 µM. The CC50 (SiHa [4]) was 20.3 to 110 µM, the IC50 (Vero) was over 500 µM and the selectivity ratio [5] was 1.3. The IC50 (HEK293) was 95.5 to 500 µM, the selectivity ratio [6] was 18.3 and the CC50 (HeLa [7]) was 120 to 153 µM. It also gave a selectivity ratio [8] of 1.8, an IC50 (DU-145 [9]) of over 500 µM and an IC50 (HeLa [10]) of over 500 µM. It also gave an IC50 (MCF7 [11]) of 48.9 to 500 µM, a CC50 (DU-145 [12]) of 53.1 to 97.2 µM and a CC50 (HEp-2 [13]) of over 500 µM. The selectivity ratio [14] was 18.3, the CC50 (MCF7 [15]) was 31.7 to 98.5 µM and the CC50 (KB [16]) was 24.1 to 500 µM. It also gave an IC50 (MDA-MB-231 [17]) of 169 to 500 µM, a selectivity ratio [18] of 3 and a CC50 [19] of 95.8 to 500 µM. For the same molecule, the CC50 (MDA-MB-231 [20]) was 71.2 to 91.1 µM, the CC50 [21] was over 500 µM and the selectivity ratio [22] was 1.6. For the same molecule, the selectivity ratio [23] was 1.9, the selectivity ratio [24] was 1.3 and the IC50 (KB [25]) was 12.5 to 500 µM.
